Results of several laboratories.
Target: Tyrosine-protein kinase Mer (MERTK, Homo sapiens, UniProt Q12866)
Residues used in one study (Q12866 21-999): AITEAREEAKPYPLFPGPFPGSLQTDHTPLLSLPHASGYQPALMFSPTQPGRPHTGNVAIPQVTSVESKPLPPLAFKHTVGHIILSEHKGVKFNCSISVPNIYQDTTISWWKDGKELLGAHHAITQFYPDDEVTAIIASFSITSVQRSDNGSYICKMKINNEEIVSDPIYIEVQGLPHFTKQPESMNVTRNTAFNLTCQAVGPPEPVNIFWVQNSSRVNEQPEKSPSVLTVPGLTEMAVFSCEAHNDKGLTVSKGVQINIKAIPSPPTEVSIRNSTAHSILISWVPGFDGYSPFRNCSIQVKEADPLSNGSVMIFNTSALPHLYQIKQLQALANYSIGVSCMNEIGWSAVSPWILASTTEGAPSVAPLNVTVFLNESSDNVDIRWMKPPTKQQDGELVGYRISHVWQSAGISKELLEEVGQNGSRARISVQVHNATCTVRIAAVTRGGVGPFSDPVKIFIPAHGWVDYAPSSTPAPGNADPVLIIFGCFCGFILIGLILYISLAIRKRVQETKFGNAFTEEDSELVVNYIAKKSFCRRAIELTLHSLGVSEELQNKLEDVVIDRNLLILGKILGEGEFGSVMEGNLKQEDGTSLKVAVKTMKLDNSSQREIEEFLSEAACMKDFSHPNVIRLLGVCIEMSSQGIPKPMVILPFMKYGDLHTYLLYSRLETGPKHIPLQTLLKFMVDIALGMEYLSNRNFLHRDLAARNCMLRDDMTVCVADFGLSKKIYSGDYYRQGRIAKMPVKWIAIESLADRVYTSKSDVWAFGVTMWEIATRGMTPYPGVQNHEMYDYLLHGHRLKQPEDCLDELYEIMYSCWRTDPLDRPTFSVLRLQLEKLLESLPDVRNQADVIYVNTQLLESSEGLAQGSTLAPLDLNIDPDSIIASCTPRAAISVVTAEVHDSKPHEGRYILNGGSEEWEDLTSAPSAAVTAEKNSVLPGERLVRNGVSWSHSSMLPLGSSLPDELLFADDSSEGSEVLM

Compound	assay	setting	quantity	value
CCCCN(CCCC)C(=O)CN1C[C@H](c2cc(OC)c3c(c2)OCO3)[C@@H](C(=O)O)[C@@H]1CC(C)(C)CCC	cell-free assay, competition with immobilised ligand	1 µM	remaining binding	100%
CNC(=O)c1cc2c(Oc3ccc(NC(=O)C4(C(=O)Nc5ccc(F)cc5)CC4)cc3)ccnc2cc1OC	enzyme activity, inhibitor, radiometric	1 µM	inhibition	99%
CCCOc1ccc(OC)c(F)c1C(=O)c1ccc(C(=O)N[C@@H]2CNC[C@H]2NC(=O)c2ccc3[nH]ncc3c2)cc1	enzyme activity, inhibitor	10 µM	remaining activity	36%
Cn1c2c(c3ccc(Cl)c(Cl)c31)C(C#N)C1(CCCC1)NC2=O (stereo not drawn)	thermal stability, DSF	10 µM	ΔTm	-0.5 °C
CC(C)(O)c1cncc(-c2nc3ccc(F)cc3n2C2CC2)c1	cell-free assay, competition with immobilised ligand	1 µM	remaining binding	96%
Cc1sc(C(=O)NC2COC2)cc1-n1cc(NC(=O)Nc2c(F)cccc2Cl)cn1	enzyme activity, inhibitor	10 µM	remaining activity	103%
Cc1c[nH]c2nccc(Oc3c(F)cc(Nc4cc(Cl)nc(N)n4)cc3F)c12	cell-free assay, competition with immobilised ligand	0.1 µM	remaining binding	100%
CNC(=O)c1cc(Oc2ccc(NC(=O)Nc3ccc(Cl)c(C(F)(F)F)c3)cc2)ccn1	enzyme activity, inhibitor	0.3 µM	inhibition	26%
Cn1c2c(c3ccc(Cl)c(Cl)c31)C(C#N)C1(CCNCC1)NC2=O (racemic)	thermal stability, DSF	10 µM	ΔTm	0.5 °C
O=C(Nc1cnn(-c2csc(C(=O)NC3COC3)c2)c1)Nc1ccccc1Cl	enzyme activity, inhibitor	5 µM	remaining activity	92.7%
CC(C)(C)c1nc(-c2cccc(NS(=O)(=O)c3c(F)cccc3F)c2F)c(-c2ccnc(N)n2)s1	enzyme activity, inhibitor, radiometric	1 µM	remaining activity	115%
COc1ccc2c(O[C@@H]3C[C@H]4C(=O)N[C@]5(C(=O)O)CC5/C=C\CCCCC[C@H](NC(=O)OC5CCCC5)C(=O)N4C3)cc(-c3csc(NC(=O)C(C)C)n3)nc2c1C (stereo partly drawn)	cell-free assay, competition with immobilised ligand	1 µM	remaining binding	70%
CCN1CCC2(CC1)NC(=O)c1c(c3ccc(Cl)c(Cl)c3n1C)C2C#N (racemic)	thermal stability, DSF	10 µM	ΔTm	1 °C
Cc1ccc(Nc2nccc(N(C)c3ccc4c(C)n(C)nc4c3)n2)cc1S(N)(=O)=O	enzyme activity, inhibitor	0.3 µM	inhibition	32%
CN(C)C(=O)Cn1cc(-c2nc([C@@](C)(c3ccc(-c4cnc(N)nc4)cc3)C3CC3)no2)cn1	cell-free assay, competition with immobilised ligand	1 µM	remaining binding	100%
Nc1ncnc2occ(-c3ccc(NC(=O)Nc4cc(C(F)(F)F)ccc4F)cc3)c12	cell-free assay	20 µM	remaining signal	0.25%
Cc1ccc(C(=O)NCc2ccsc2)cc1C#Cc1cn(C(C)C)c2ncnc(N)c12	enzyme activity, inhibitor	1 µM	activity vs control	71%
COc1cc2nccc(Oc3ccc(NC(=O)c4c5n(n(-c6ccc(F)cc6)c4=O)CCCC5)cc3)c2cc1OC	enzyme activity, inhibitor	0.1 µM	inhibition	100%
Cn1c2c(Cl)c(Cl)ccc2c2cn[nH]c(=O)c21	thermal stability, DSF	10 µM	ΔTm	-0.5 °C
O=c1cc(-c2cccc3c2Sc2ccccc2S3)oc(N2CCOCC2)c1	enzyme activity, inhibitor	0.5 µM	remaining activity	97%
O=C(NC[C@@H]1[C@H]2CN(C(=O)OCc3cc(C(F)(F)F)cc(C(F)(F)F)c3)C[C@@H]12)c1ccc2[nH]nnc2c1	cell-free assay, competition with immobilised ligand	1 µM	remaining binding	100%
CCCS(=O)(=O)Nc1ccc(F)c(C(=O)c2c[nH]c3ncc(-c4ccc(Cl)cc4)cc23)c1F	enzyme activity, inhibitor	1 µM	inhibition	< 10%
Cc1ccc(C(=O)Nc2ccc(CN3CCN(C)CC3)c(C(F)(F)F)c2)cc1C#Cc1cnc2cccnn12	enzyme activity	23.5 nM	remaining activity	86%
Cn1nc(C(F)(F)F)cc1-c1cnc(N2CCc3cc(S(=O)(=O)Nc4c(F)cc(Cl)cc4F)cc(N4CCCC4=O)c32)nc1	cell-free assay, competition with immobilised ligand	1 µM	remaining binding	100%
CCN(CC)CCNC(=O)c1c(C)[nH]c(/C=C2\C(=O)Nc3ccc(F)cc32)c1C	enzyme activity, inhibitor	0.3 µM	inhibition	94%
CNCc1ccccc1-c1csc([C@@H](C)Nc2nc(C)nc3cc(OC)c(OC)cc23)c1	cell-free assay, competition with immobilised ligand	1 µM	remaining binding	61%
O=C1NC(=O)c2cc(Nc3ccc(F)cc3)c(Nc3ccc(F)cc3)cc21	cell-free assay	0.5 µM	remaining signal	97.4%
COc1cc2ncnc(Nc3ccc(Oc4ccccc4)cc3C)c2cc1OC	enzyme activity, inhibitor	1 µM	inhibition	87%
CC1(C)NC(=O)c2[nH]c3c(Cl)c(Cl)ccc3c2C1C#N (stereo not drawn)	thermal stability, DSF	10 µM	ΔTm	-1.1 °C
N#CCCc1ccc2c(c1)-c1[nH]c3ccc([N+](=O)[O-])cc3c1CC(=O)N2	cell-free assay	0.5 µM	remaining signal	77.5%
